Measurements as given in ChEMBL document CHEMBL3877292, “Synthesis and evaluation of novel hybrids β-carboline-4-thiazolidinones as potential antitumor and antiviral agents” (Eur J Med Chem, 2016).

What was measured:
[1] = Cell cycle arrest in human 786-0 cells assessed as accumulation at S phase at 12.5 uM after 24 hrs by propidium iodide staining-based flow cytometry (Rvb=12.6+/-0.7%); format: functional
Procedure, shortened: (§1)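 786-0 cells seeded at 3×10^4 cells/mL and grown 24 h, then serum-starved 24 h to synchronise. Treated in DMSO/RPMI for 24 h alongside DMSO vehicle and colchicine control. 1×10^5 cells in PBS were stained with propidium iodide for 20 min in the dark at room temperature, then analysed by flow cytometry. Results are mean ± standard error % cells from three experiments in triplicate; ANOVA/Tukey.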

[2] = Antiproliferative activity against human NCI-H460 cells after 48 hrs by SRB assay; format: functional; details: NCI-H460, 48 h
Procedure, shortened: (§2)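 Cells grown in RPMI 1640 with 5% FBS, with penicillin/streptomycin in experimental cultures. Exposed in triplicate to 0.25, 2.5, 25 and 250 µg/mL in DMSO/RPMI for 48 h at 37 °C under 5% CO2. Plates were TCA-fixed before (T0) and after treatment, then stained with sulforhodamine B and read at 540 nm. GI50 was obtained by non-linear regression against untreated growth. Doxorubicin served as positive control.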

[3] = Cell cycle arrest in human 786-0 cells assessed as accumulation at G1 phase at 6.25 uM after 24 hrs by propidium iodide staining-based flow cytometry (Rvb=47.1+/-1%); format: functional; procedure, shortened: as §1
[4] = test system: 786-0; assay: Induction of apoptosis in human 786-0 cells assessed as necrotic cells at 25 uM after 24 hrs by Annexin V/7-AAD staining based flow cytometry; format: functional
Procedure, shortened: (§3)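 786-0 cells seeded at 3×10^4 cells/mL and grown 24 h at 37 °C under 5% CO2. Exposed to 25 µM in DMSO/RPMI for 15, 18 or 24 h against DMSO vehicle. Results are mean ± standard error from three experiments in triplicate.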

[5] = Selectivity index, ratio of CC50 for Herpes simplex type I KOS infected African green monkey Vero cells to EC50 for Herpes simplex virus type 1 KOS; format: toxicity, cell-based; details: Herpes simplex virus type 1 KOS infected Vero cells, read-out: Ratio CC50/EC50
Procedure, shortened: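 SI calculated as CC50/EC50. CC50 is the 50% cytotoxic concentration on Vero cells by sulforhodamine B, tested in triplicate from 0.1 to 1000 µg/mL. EC50 is the concentration protecting 50% of cells against HSV-1, with acyclovir as HSV-1 standard and drug-free cells as control.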

[6] = Cell cycle arrest in human 786-0 cells assessed as accumulation at G2/M phase at 6.25 uM after 24 hrs by propidium iodide staining-based flow cytometry (Rvb=36.5+/-1.1%); format: functional; procedure, shortened: as §1
[7] = test system: 786-0; assay: Induction of apoptosis in human 786-0 cells assessed as necrotic cells at 25 uM after 18 hrs by Annexin V/7-AAD staining based flow cytometry; format: functional; procedure, shortened: as §3
[8] = Antiproliferative activity against human OVCAR3 cells after 48 hrs by SRB assay; format: functional; details: OVCAR-3, 48 h; procedure, shortened: as §2
[9] = test system: 786-0; assay: Induction of apoptosis in human 786-0 cells assessed as late apoptotic or necrotic cells at 25 uM after 15 hrs by 7-AAD staining based flow cytometry; format: functional; procedure, shortened: as §3
[10] = Cell cycle arrest in human 786-0 cells assessed as accumulation at S phase at 6.25 uM after 24 hrs by propidium iodide staining-based flow cytometry (Rvb=12.6+/-0.7%); format: functional; procedure, shortened: as §1
[11] = test system: Human alphaherpesvirus 1; assay: Antiviral activity against Herpes simplex type I KOS; format: functional; details: Human alphaherpesvirus 1, KOS
[12] = test system: 786-0; assay: Induction of apoptosis in human 786-0 cells assessed as necrotic cells at 25 uM after 15 hrs by Annexin V/7-AAD staining based flow cytometry; format: functional; procedure, shortened: as §3
[13] = Cell cycle arrest in human 786-0 cells assessed as accumulation at sub-G1 phase at 12.5 uM after 24 hrs by propidium iodide staining-based flow cytometry (Rvb=3.7+/-0.9%); format: functional; procedure, shortened: as §1
[14] = Cytotoxicity against human 786-0 cells after 48 hrs by SRB assay; format: functional; details: 786-0, 48 h
Procedure, shortened: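 Sulforhodamine B assay in RPMI 1640 with 5% FBS. Triplicate exposures to 0.25–250 µg/mL in DMSO/RPMI for 48 h at 37 °C under 5% CO2. T0 and treated plates were fixed with 50% TCA and absorbance read at 540 nm. Parameters: TGI is total growth inhibition; LC50 is the concentration killing 50% of cells. Doxorubicin served as control.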

[15] = Cell cycle arrest in human 786-0 cells assessed as accumulation at G1 phase at 12.5 uM after 24 hrs by propidium iodide staining-based flow cytometry (Rvb=47.1+/-1%); format: functional; procedure, shortened: as §1
[16] = Cytotoxicity against African green monkey Vero cells after 48 hrs by SRB assay; format: toxicity, cell-based; details: chlorocebus sabaeus
Procedure, shortened: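 Vero (ATCC CCL81) cells grown in DMEM with 10% FBS and gentamicin at 37°C, 5% CO2. Cells exposed in triplicate to 1000, 500, 100, 10, 1 and 0.1 µg/mL, with untreated cells as control. Viability read by sulforhodamine B colorimetry. CC50 is the concentration giving 50% cytotoxicity.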

[17] = Antiproliferative activity against human MCF7 cells after 48 hrs by SRB assay; format: functional; details: MCF7, 48 h; procedure, shortened: as §2
[18] = Antiproliferative activity against human 786-0 cells after 48 hrs by SRB assay; format: functional; details: 786-0, 48 h; procedure, shortened: as §2
[19] = Antiproliferative activity against human HT-29 cells after 48 hrs by SRB assay; format: functional; details: HT-29, 48 h; procedure, shortened: as §2
[20] = test system: 786-0; assay: Induction of apoptosis in human 786-0 cells assessed as late apoptotic or necrotic cells at 25 uM after 18 hrs by 7-AAD staining based flow cytometry; format: functional; procedure, shortened: as §3
[21] = Cell cycle arrest in human 786-0 cells assessed as accumulation at sub-G1 phase at 6.25 uM after 24 hrs by propidium iodide staining-based flow cytometry (Rvb=3.7+/-0.9%); format: functional; procedure, shortened: as §1
[22] = Cell cycle arrest in human 786-0 cells assessed as accumulation at G2/M phase at 12.5 uM after 24 hrs by propidium iodide staining-based flow cytometry (Rvb=36.5+/-1.1%); format: functional; procedure, shortened: as §1
[23] = Antiproliferative activity against human NCI/ADR-RES cells after 48 hrs by SRB assay; format: functional; procedure, shortened: as §2
[24] = test system: 786-0; assay: Induction of apoptosis in human 786-0 cells assessed as late apoptotic or necrotic cells at 25 uM after 24 hrs by 7-AAD staining based flow cytometry; format: functional; procedure, shortened: as §3

CN(C)c1ccc(-c2nc(C(=O)N/N=C3/NC(=O)CS3)cc3c2[nH]c2ccccc23)cc1
Activity [1]: 12.4%
GI50 [2]: 1.44 µM
Activity [3]: 48.7%
Activity [4]: 38.7%
selectivity ratio [5]: 18
Activity [6]: 37%
Activity [7]: 34.4%
GI50 [8]: 1.27 µM
Activity [9]: 3.9%
Activity [10]: 11.9%
EC50 [11]: 96.8 µM
Activity [12]: 3.6%
Activity [13]: 15.3%
TGI [14]: 13 µM
CC50 ([14]; read-out: LC50 (the source's name)): 105 µM
Activity [15]: 40.5%
CC50 at 48 h [16]: 1740 µM
GI50 [17]: 2.93 µM
GI50 [18]: 1.6 µM
GI50 [19]: 5.04 µM
Activity [20]: 34.7%
Activity [21]: 2.3%
Activity [22]: 31.8%
GI50 [23]: 0.48 µM
Activity [24]: 36.6%
